# In the library only some 2% were active in any assay of this set; here they are far more common.
# PKD1 kinase inh = PKD1 (human) kinase inhibition; AID 797; inhibition, % (no concentration beside the values); Q15139; PKD1 kinase fluorescence polarization assay; actives 0.056% (n = 200,000)
# RanGTP-Impb inh = disruptors of Ran-importin-beta complex formation – biochemical, FRET, CFP-Ran, YFP-importin-beta, homogeneous, primary screen | inhibition, % (concentration not given with the values) | AID 2216 | actives 1.1% (n = 300,000) | cell-free CFP-Ran/YFP-importin-beta FRET ratio;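 active = more than half of the replicate wells show a fall in the fluorescence ratio signal beyond about 16%, limit read from the data, passing the limit was not always enough; inconclusive = exactly half of the replicate wells pass the set limit; inactive = fewer than half of replicates pass the limit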;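 also: 0% = DMSO wells and 100% = Ran loaded with GDP instead of GTP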
# EBV gp42 block = EBV gp42 inhibition; Q1HVG2; Fluorescence polarization binding assay, mP read-out; inhibition, % (tested at 21.74 µM); actives 0.42% (n = 220,000)
# Runt-CBFb FRET = inhibitors of human RUNX1 Runt domain binding to CBFb; actives 0.46% (n = 220,000); Cerulean-Runt/Venus-CBFb FRET ratio 530/480, 1 h; inhibition, % at 20 µM; Q01196+Q13951; AID 1496;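 active = inhibition over about 50% at 20 µM in the single-dose screen, limit read from the data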;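 also: 0% = DMSO wells and 100% = excess unlabeled CBFb competitor control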
#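 Assay system: Cerulean-tagged RUNX1 Runt domain (FRET donor) fusion protein / Amount: 100 nM each of Venus-CBFb and Cerulean-Runt domain / Medium: Tris buffer pH 7.5 with salts and BSA / Also added: Venus-CBFb 100 nM / Schedule: 1 h complex formation plus 1 h compound treatment, room temperature / Signal: FRET fluorescence / Read-out: loss of energy transfer signal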
# Runt-SMMHC FRET = Runt domain-CBFb-SMMHC interaction inhibition; Q01196+Q13951; inhibition, % at 20 µM; AID 1434; actives 0.74% (n = 220,000); Cerulean-Runt/Venus-CBFb-SMMHC FRET ratio 530/480, 1 h;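 active = mean inhibition across duplicate retests at 20 µM reaching about 50%, limit read from the data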;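 also: 0% = DMSO wells and 100% = wells with excess untagged CBFb-SMMHC; inhibitors lower the FRET ratio by blocking Runt binding to CBFb-SMMHC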
# MEX-5 binding = C. elegans MEX-5 TCR-2 RNA binding activity; MEX-5/FITC-TCR2 RNA binding, fluorescence polarization; hits give low values; AID 1832; actives 0.38% (n = 300,000); activity score (negative = inhibition of binding), % at 10 µM;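 active = inhibition past about -25% in most replicates, and total fluorescence under double the plate's negative control median, limit read from the data; inconclusive = replicates evenly split on the limit, or fluorescence at least double controls; inactive = too little inhibition in most replicates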;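 also: 0% = DMSO and -100% = 5 µM competing unlabeled TCR2 RNA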
# Target sequence (Q9XUB2 whole entry, looked up): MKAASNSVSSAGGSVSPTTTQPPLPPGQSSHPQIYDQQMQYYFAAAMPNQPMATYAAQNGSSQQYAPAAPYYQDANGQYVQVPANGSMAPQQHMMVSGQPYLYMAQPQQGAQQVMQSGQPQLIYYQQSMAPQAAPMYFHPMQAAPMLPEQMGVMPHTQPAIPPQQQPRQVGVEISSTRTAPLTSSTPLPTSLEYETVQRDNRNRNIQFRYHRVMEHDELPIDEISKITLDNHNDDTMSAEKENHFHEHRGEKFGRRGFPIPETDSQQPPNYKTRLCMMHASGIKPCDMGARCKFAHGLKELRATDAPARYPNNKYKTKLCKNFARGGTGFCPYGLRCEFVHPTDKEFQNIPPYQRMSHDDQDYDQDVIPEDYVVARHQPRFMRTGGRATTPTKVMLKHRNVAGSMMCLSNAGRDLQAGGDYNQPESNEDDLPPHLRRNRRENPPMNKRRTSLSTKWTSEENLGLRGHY
# * marks the source's active call; other numbers are inactive results; i = inactive; ? = inconclusive; . = not tested or not shown. Rule as the data show it, unless noted: active = inhibition above about 50%; inactive = the rest.
SMILES,PKD1 kinase inh,RanGTP-Impb inh,EBV gp42 block,Runt-CBFb FRET,Runt-SMMHC FRET,MEX-5 binding
CSC1=NSC2=NC(=O)/C(=C\c3cccs3)C(=N)N12,13,-2,2,-3,-1,1
CC(C)(C)c1cc[n+](-c2nc([O-])sc2C=O)cc1,0,-2,17,0,-3,1
Cc1cccc(N(C(=O)c2snc(C(N)=O)c2N)C(C(=O)NCc2ccccc2)c2ccncc2)c1 (stereo not drawn),.,2,.,.,.,-1
O=C(CCC(=O)N1CCCC(Nc2ccccc2)C1)c1ccc(F)cc1 (stereo not drawn),.,-2,.,.,.,0
COc1ccc(C2C=C(c3ccccc3)Nc3nc(NC(C)=O)nn32)cc1 (stereo not drawn),-4,1,58*,-90,2,-12
N=c1c(C(=O)NCc2ccco2)cc2c(=O)n3ccccc3nc2n1C1CCCC1,.,135*,.,.,.,-5
CC(C)c1nnc(N2C(=O)C(O)=C(C(=O)c3cccs3)C2c2ccccc2)s1 (stereo not drawn),8,-14,126*,2,-9,-66*
COc1ccc(-c2cc(C(=O)NC3CC3)c3ccccc3n2)cc1,.,-3,.,.,.,1
O=C1c2ccccc2C(=O)N1CCCc1nc2ccccc2c(=O)n1Cc1ccco1,-11,6,7,130*,7,2
Cc1ccnc(NC(=S)N2CCN(c3cccc(C(F)(F)F)c3)CC2)c1,.,0,.,.,.,0
CN(C)/C=C1\NC(=S)N(c2ccc(Cl)cc2)C1=O,10,3,-5,3,0,6
COc1ccc2nc(C)cc(NCc3ccc(F)cc3)c2c1,.,-12,.,.,.,14
N#Cc1c(-c2ccccc2)c(C#N)c2nc3ccccc3n2c1N,-10,-4,-13,82*,94*,1
O=C(NCc1ccco1)c1cc2nc(-c3cccs3)cc(C(F)(F)F)n2n1,5,20*,-10,24,39,3
O=C(NCCCN1CCOCC1)C1CCN(S(=O)(=O)c2cccc(Cl)c2Cl)CC1,.,.,.,.,.,-2
CC(C)Nc1nc(Cl)nc(N(C#N)CN2C(=O)c3ccccc3S2(=O)=O)n1,.,5,52*,-3,1,-4
Cc1c(NC(=O)C(C)OC(=O)c2ccc(NC(=O)CC#N)cc2)c(=O)n(-c2ccccc2)n1C (stereo not drawn),.,-1,.,.,.,-2
COCCNC(=O)CN(c1ccc(F)cc1)S(=O)(=O)c1ccc2c(c1)OCCO2,.,-1,.,.,.,1
CCOc1ccc2cc(C(=O)NCc3ccccc3)c(=N)oc2c1,.,5,.,.,.,-5
CN(C)Cc1cc(C(C)(C)C)cc(C(C)(C)C)c1O,.,2,-2,-1,-1,2
CCN1CCc2c(sc(NC(=O)C3COc4ccccc4O3)c2C(N)=O)C1 (stereo not drawn),.,153*,.,.,.,-8
CCOc1ccc2nc3cc(NCc4ccc(OC)cc4)ccc3c(N)c2c1,.,27*,.,.,.,-33*
CN(C)c1nc(N)c([N+](=O)[O-])c(NCC2CCCO2)n1 (stereo not drawn),.,3,-10,-2,4,0
COc1ccc(/C=N\NC(=O)c2sccc2C)cc1Cn1nc(C)cc1C,.,-3,.,.,.,-15
COc1ccc(-c2cc3nc(C)cc(NCCO)n3n2)cc1,-2,1,-6,-3,4,-1
SMILES,PKD1 kinase inh,RanGTP-Impb inh,EBV gp42 block,Runt-CBFb FRET,Runt-SMMHC FRET,MEX-5 binding
CSc1nc2ccsc2c(=O)n1-c1ccccn1,-3,-1,-10,1,3,2
O=C(O)c1ccccc1N/N=C/c1c(Sc2nnnn2-c2ccccc2)nc2ccccn2c1=O,.,-49,-23,-372,-471,-26*
Cc1ccc(NC(=O)CSc2ncccn2)cc1F,-6,96*,3,1,-1,2
Cc1cccn2c(=O)c(/C=C(\C#N)C(=O)NC3CCS(=O)(=O)C3)c(N3CCC(C(N)=O)CC3)nc12 (stereo not drawn),-1,?,17,134*,63*,-3
O=C(Nc1cccc(C(F)(F)F)c1)c1cccc(NS(=O)(=O)c2ccc(O)c(C(=O)O)c2)c1,.,3,.,.,.,0
CCC1=NN2C(=N)/C(=C\c3ccc(SCc4ccco4)o3)C(=O)N=C2S1,-8,2,-8,23,1,-32*
COc1ccc(-c2oc3cccnc3c2C#CC2(O)CCCCC2)cc1,.,23*,.,.,.,-2
COc1cc(/C=N/OCC(=O)Nc2cc(C)cc(C)c2)ccc1OCc1ccc(Cl)cc1,5,26*,-123,4,18,5
O=c1cc(N2CCCCCC2)[nH]c(=O)n1-c1ccccc1Cl,-8,.,-10,-1,1,0
O=C(NC1CCN(Cc2ccccc2)CC1)c1cccc(Br)c1,.,-3,.,.,.,1
COCCCn1c(=NC(=O)c2ccncc2)c(C#N)cc2c(=O)n3cccc(C)c3nc21,-1,68*,36,48,62*,3
C(=C\c1nccc2c1[nH]c1ccccc12)/c1ccccc1,.,8,-1,22,80*,-1
Cc1ccc(C(=O)Nn2cnnc2)cc1,.,0,.,.,.,0
Clc1ccc(N2N=C(c3cccs3)CC2c2ccco2)cc1 (stereo not drawn),7,10,-6,.,91*,-2
Cc1cccc2sc(NC(=O)CN3C(=O)NC4(CCCC4)C3=O)nc12,.,3,.,.,.,0
Cc1cc(=O)n2[nH]c(C)c(-c3ccccc3)c2n1,-1,-3,-6,0,4,2
Cn1nc(N)c2c(-c3ccc(Cl)cc3)c(C#N)c(N)nc21,4,3,-19,-3,-1,-8
Cc1ccc(O)c(Nc2nc(-c3ccccc3)nc3ccccc23)c1,.,-3,.,.,.,3
Oc1ccc(Br)cc1/C=N/n1c(-c2ccccc2)n[nH]c1=S,.,18*,.,.,.,4
Cc1cccn2c(=O)c3cc(C(=O)NCc4ccco4)c(=N)n(C(C)C)c3nc12,2,154*,26,19,60*,?
CC(=O)Oc1ccc2c(c1)O/C(=C\c1ccncc1)C2=O,.,-203,77*,-338,-134,?
Cc1ccc(C(=O)C2=C(O)C(=O)N(CCN3CCOCC3)C2c2ccccn2)o1 (stereo not drawn),1,23*,1,1,6,-4
O=C1c2ccccc2C(=O)N1CCc1nc2ccccc2c(=O)n1CCCn1ccnc1,7,25*,-20,0,-2,0
NC(=S)N=Nc1ccc(NN=C(N)N)cc1,.,-2,.,.,.,-53*
CCc1ccc(N(C(=O)c2csnn2)C(C(=O)NC(C)(C)C)c2cccnc2)cc1 (stereo not drawn),-8,3,6,0,0,1
COc1cc(/C=C2\C(=O)NN(c3ccccc3)C2=O)cc([N+](=O)[O-])c1O,-1,-2,-16,2,0,-30*
CC(=O)c1ccc(Nc2c3c(c(C#N)c4nc5ccccc5n24)CCC3)cc1,-3,31*,-29,39,68*,-2
CCN(CC)C(=O)c1sc2nc(-c3cccs3)cc(-c3ccc(Cl)cc3)c2c1N,-7,4,86*,.,-10,1

# High-throughput results from PubChem BioAssay.
